Measurements published in ChEMBL document CHEMBL1137618, “Synthesis and structure-activity relationship studies of 3,6-diazabicyclo[3.2.0]heptanes as novel alpha4beta2 nicotinic acetylcholine receptor selective agonists” (J Med Chem, 2007).

What was measured:
[1] = Displacement of [3H]cytisine from neuronal nicotinic acetylcholine receptor in rat brain membrane; type: cell membranes
[2] = molecular target: T1, Neuronal acetylcholine receptor; alpha3/beta4 (Homo sapiens, UniProt P30926+P32297); assay: Agonist activity at recombinant human alpha-3-beta-4 nAChR expressed in HEK293 cells assessed as induction of calcium influx by FLIPR assay; type: functional, cell-based
T1 sequence (P30926 whole entry): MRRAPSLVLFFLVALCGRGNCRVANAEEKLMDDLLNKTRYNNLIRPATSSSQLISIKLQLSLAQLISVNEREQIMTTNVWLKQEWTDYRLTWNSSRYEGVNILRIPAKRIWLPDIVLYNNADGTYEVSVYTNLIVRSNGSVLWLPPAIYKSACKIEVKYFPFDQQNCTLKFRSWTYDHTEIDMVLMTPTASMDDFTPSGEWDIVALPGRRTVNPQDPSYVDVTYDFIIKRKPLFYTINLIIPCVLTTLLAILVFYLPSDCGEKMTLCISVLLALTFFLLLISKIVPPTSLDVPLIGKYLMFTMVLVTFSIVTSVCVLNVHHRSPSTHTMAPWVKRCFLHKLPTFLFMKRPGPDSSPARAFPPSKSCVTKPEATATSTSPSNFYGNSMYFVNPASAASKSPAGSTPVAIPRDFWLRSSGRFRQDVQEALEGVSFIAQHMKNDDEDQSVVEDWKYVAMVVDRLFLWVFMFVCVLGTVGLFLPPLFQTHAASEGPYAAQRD
T1 sequence (P32297 whole entry): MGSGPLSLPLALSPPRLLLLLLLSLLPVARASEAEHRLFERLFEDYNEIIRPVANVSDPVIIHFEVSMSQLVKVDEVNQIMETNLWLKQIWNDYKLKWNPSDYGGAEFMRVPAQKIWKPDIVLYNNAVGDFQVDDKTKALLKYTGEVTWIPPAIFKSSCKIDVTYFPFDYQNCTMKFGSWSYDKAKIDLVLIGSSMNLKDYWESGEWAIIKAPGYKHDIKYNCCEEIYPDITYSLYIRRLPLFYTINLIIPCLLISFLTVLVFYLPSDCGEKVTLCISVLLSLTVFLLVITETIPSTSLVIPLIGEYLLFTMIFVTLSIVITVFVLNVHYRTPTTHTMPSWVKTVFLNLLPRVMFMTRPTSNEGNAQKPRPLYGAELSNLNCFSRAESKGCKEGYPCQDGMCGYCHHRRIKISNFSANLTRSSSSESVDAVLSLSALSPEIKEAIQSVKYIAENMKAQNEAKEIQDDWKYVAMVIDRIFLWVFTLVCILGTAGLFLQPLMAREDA

[3] = molecular target: T2, Neuronal acetylcholine receptor; alpha4/beta2 (Homo sapiens, UniProt P17787+P43681); assay: Agonist activity at recombinant human alpha-4-beta-2 nAChR expressed in HEK293 cells assessed as induction of calcium influx by FLIPR assay relative to nicotine; type: functional, cell-based
T2 sequence (P17787 whole entry): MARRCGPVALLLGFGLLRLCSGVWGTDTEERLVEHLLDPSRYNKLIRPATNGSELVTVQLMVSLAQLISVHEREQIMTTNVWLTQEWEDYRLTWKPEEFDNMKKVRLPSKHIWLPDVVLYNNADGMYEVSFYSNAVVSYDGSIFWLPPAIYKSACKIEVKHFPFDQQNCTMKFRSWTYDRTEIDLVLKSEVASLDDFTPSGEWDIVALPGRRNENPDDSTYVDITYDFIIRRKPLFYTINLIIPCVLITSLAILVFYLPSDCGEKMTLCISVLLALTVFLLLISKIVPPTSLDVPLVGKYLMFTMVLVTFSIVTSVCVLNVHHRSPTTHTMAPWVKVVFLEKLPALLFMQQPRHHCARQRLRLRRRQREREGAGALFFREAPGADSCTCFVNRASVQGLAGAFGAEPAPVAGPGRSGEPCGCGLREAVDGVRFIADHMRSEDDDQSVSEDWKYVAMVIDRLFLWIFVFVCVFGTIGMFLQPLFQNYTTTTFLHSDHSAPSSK
T2 sequence (P43681 whole entry): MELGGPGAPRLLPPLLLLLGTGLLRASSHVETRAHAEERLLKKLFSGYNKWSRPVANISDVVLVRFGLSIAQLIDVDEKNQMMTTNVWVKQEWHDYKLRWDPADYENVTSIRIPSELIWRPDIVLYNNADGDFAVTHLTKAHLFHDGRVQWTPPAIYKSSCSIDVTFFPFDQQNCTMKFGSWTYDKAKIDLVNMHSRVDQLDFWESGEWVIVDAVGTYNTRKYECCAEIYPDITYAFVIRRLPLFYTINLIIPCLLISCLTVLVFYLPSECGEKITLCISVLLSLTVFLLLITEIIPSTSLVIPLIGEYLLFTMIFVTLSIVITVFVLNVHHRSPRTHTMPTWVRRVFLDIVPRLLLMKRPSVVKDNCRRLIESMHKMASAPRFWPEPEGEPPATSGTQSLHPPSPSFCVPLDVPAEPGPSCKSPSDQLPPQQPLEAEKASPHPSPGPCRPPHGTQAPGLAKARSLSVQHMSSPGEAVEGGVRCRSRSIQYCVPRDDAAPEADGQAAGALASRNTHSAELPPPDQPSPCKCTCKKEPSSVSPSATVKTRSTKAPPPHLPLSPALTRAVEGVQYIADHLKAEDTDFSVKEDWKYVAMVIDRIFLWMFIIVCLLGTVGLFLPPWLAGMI
Procedure, shortened: (§1)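 HEK-293 lines stably expressing human α4β2 or α3β4 nAChR, grown 24-48 h at 37 °C on poly-D-lysine in DMEM/10% FBS. Loaded with 2-4 µM Fluo-4 AM for ~0.75-1 h at room temperature in the dark, in NMDG Ringer pH 7.4. Serial log dilutions added, then peak calcium fluorescence read on FLIPR after buffer-blank subtraction.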

[4] = molecular target: T2, Neuronal acetylcholine receptor; alpha4/beta2; assay: Agonist activity at recombinant human alpha-4-beta-2 nAChR expressed in HEK293 cells assessed as induction of calcium influx by FLIPR assay; type: functional, cell-based
[5] = molecular target: T1, Neuronal acetylcholine receptor; alpha3/beta4; assay: Agonist activity at recombinant human alpha3beta4 nAChR expressed in HEK293 cells assessed as induction of calcium influx by FLIPR assay relative to nicotine; type: functional, cell-based; procedure, shortened: as §1

Row | Structure (SMILES) | Ki [1] [nM] | Log Ki [1] | EC50 ([2]; read-out: EC50) [nM] | Activity [3] [%] | EC50 ([4]; read-out: EC50) [nM] | EC50 ([4]; read-out: Log EC50 (converted)) [nM] | Activity [5] [%] | EC50 ([2]; read-out: Log EC50 (converted)) [nM]
1 | COc1cc(N2C[C@H]3CN[C@H]3C2)cnc1Br | 0.07 | -10.15 | 100 | 159 | 200 | 148 | 113 | –
2 | Brc1cc(N2C[C@H]3CNC[C@H]32)cnc1Br | 0.5 | -9.35 | 1100 | 131 | 6900 | 676 | 94 | –
3 | Cc1cc(N2C[C@@H]3CN[C@@H]3C2)cnc1Cl | 0.08 | -10.1 | 700 | 134 | 300 | – | 100 | –
4 | Cc1ncc(N2C[C@H]3CNC[C@H]32)cc1C#N | 1.1 | -8.95 | 2100 | 128 | 3900 | 3800 | 96 | –
5 | Clc1cc(N2C[C@@H]3CNC[C@@H]32)cnc1Cl | 1.2 | -8.93 | 2600 | 110 | 900 | – | 87 | –
6 | C#Cc1cncc(N2C[C@@H]3CNC[C@@H]32)c1 | 0.6 | -9.21 | 33200 | 45 | 20400 | 13500 | 33 | 13200
7 | Clc1cc(N2C[C@@H]3CN[C@@H]3C2)cnc1Cl [SOFINICLINE] | 0.3 | -9.53 | 1500 | 110 | 400 | – | 92 | –
8 | CN1CCC[C@H]1c1cccnc1 [NICOTINE] | – | – | – | 101 | – | – | 89 | –
9 | c1cncc(N2C[C@@H]3CNC[C@@H]32)c1 | 0.7 | -9.15 | 9700 | 101 | 2800 | 2690 | 97 | –
10 | Cc1cc(N2C[C@@H]3CN[C@@H]3C2)cnc1C | 2.2 | -8.65 | 3300 | 76 | 1200 | – | 85 | –
11 | Clc1ccc(N2C[C@@H]3CNC[C@@H]32)cn1 | 1.3 | -8.9 | 1200 | 107 | 300 | – | 94 | –
12 | N#Cc1cncc(N2C[C@H]3CNC[C@H]32)c1 | 3.2 | -8.5 | – | 65 | 5900 | 5130 | 16 | –
13 | Clc1ccc(N2C[C@H]3CNC[C@H]32)cn1 | 1.2 | -8.91 | 1100 | 127 | 600 | 537 | 104 | –
14 | Brc1cncc(N2C[C@H]3CNC[C@H]32)c1 | 3.1 | -8.51 | – | 31 | 4400 | 4070 | < 10 | –
15 | c1cncc(N2C[C@@H]3CN[C@@H]3C2)c1 | 1.2 | -8.92 | 6100 | 122 | 1600 | – | 90 | –
16 | Cc1ncc(N2C[C@@H]3CNC[C@@H]32)cc1C#N | 0.7 | -9.18 | 1600 | 116 | 500 | – | 95 | –
17 | Cc1cncc(N2C[C@@H]3CN[C@@H]3C2)c1 | 2.5 | -8.61 | 8000 | 76 | 39900 | 30900 | 74 | 33100

Row | Structure (SMILES) | Ki [1] [nM] | Log Ki [1] | EC50 ([2]; read-out: EC50) [nM] | Activity [3] [%] | EC50 ([4]; read-out: EC50) [nM] | EC50 ([4]; read-out: Log EC50 (converted)) [nM] | Activity [5] [%] | EC50 ([2]; read-out: Log EC50 (converted)) [nM]
18 | NC(=O)c1cc(N2C[C@H]3CNC[C@H]32)cnc1Br | 6.5 | -8.19 | 21200 | 155 | 1100 | – | 88 | 20900
19 | Clc1cncc(N2C[C@@H]3CN[C@@H]3C2)c1 | 1.9 | -8.72 | 25300 | 66 | 11400 | 9330 | 57 | –
20 | Cc1ncc(N2C[C@H]3CN[C@H]3C2)cc1C#N | 0.06 | -10.22 | 90 | 136 | 500 | 43.7 | 101 | –
21 | Cc1cncc(N2C[C@@H]3CNC[C@@H]32)c1 | 1.1 | -8.94 | 16900 | 68 | 10400 | – | 74 | –
22 | Cc1cc(N2C[C@@H]3CNC[C@@H]32)cnc1C | 3.1 | -8.51 | 12300 | 83 | 1500 | – | 78 | 12000
23 | COc1cncc(N2C[C@@H]3CNC[C@@H]32)c1 | 7.2 | -8.14 | 31200 | 43 | 24700 | 22900 | 64 | –
24 | COc1cncc(N2C[C@H]3CN[C@H]3C2)c1 | 0.1 | -9.96 | 1000 | 130 | 1000 | – | 99 | –
25 | Brc1cncc(N2C[C@@H]3CNC[C@@H]32)c1 | 1.5 | -8.83 | 6600 | 20 | 11400 | 8710 | 23 | 3090
26 | COc1cc(N2C[C@H]3CNC[C@H]32)cnc1Br | 0.2 | -9.68 | 1800 | 118 | 900 | – | 94 | –
27 | Cc1cc(N2C[C@H]3CNC[C@H]32)cnc1Cl | 0.2 | -9.7 | 600 | 133 | 200 | 229 | 97 | –
28 | N=C(NO)c1cncc(N2C[C@H]3CNC[C@H]32)c1 | 29.1 | -7.54 | – | 76 | 7200 | 6760 | < 10 | –
29 | c1cncc(N2C[C@H]3CN[C@H]3C2)c1 | 0.1 | -9.96 | 6000 | 181 | 300 | – | 119 | 603
30 | c1coc(-c2cncc(N3C[C@H]4CNC[C@H]43)c2)n1 | – | – | – | < 10 | – | – | < 10 | –
31 | Clc1ccc(C2CC3CCC2N3)cn1 (centres undefined) [EPIBATIDINE] | – | – | – | 133 | – | – | 103 | –
32 | N#Cc1cc(N2C[C@H]3CNC[C@H]32)c[n+]([O-])c1 | 18.6 | -7.74 | – | 69 | 7500 | 4570 | < 10 | –
33 | C#Cc1cncc(N2C[C@H]3CNC[C@H]32)c1 | – | – | 86900 | 77 | 13400 | 4900 | 57 | 77600
